Hits are enriched below; roughly 1.8% of the tested compounds scored in any of these assays.
PTPN22 inh 2: PTPN22 phosphatase inhibitors, primary screen, biochemical, DiFMUP fluorescence, 2 µM; Tyrosine-protein phosphatase non-receptor type 22 (Homo sapiens), Q9Y2R2; recombinant LYP catalytic domain; inhibition, % at 2 µM; 0.21% of 96,000 active; AID 640, 2007;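 active = inhibition at 2 µM at or above a set limit, the screen mean plus 3 SD, cut at about 24% in these data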;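 also: 0% = DMSO with enzyme and 100% = enzyme fully blocked by orthovanadate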
HIV Rev-RRE inh: HIV-1 Rev-RRE binding inhibitors, primary screen, biochemical, FRET, protein-RNA interaction; P05866; Rev peptide-RRE RNA binding; inhibition, % at 8 µM; 0.79% of 97,000 active;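 active = inhibition above the screen-wide mean plus 3 SD, cut at about 35% in these data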;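 also: 0% = median DMSO wells and 100% = median Neomycin B control wells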
Target sequence (P05866 whole entry, looked up): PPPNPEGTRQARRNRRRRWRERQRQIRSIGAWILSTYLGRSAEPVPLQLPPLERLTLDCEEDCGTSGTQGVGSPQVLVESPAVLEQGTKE
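Test system – labelled RRE RNA duplex and labelled Rev peptide · Signal – fluorescein-to-Cy5 FRET, 480 nm excitation · Evaluation – % inhibition of FRET ratio versus controls · Benchmarks – DMSO low control, neomycin B high control · Incubation – 5 min RNA-compound premix plus 15 min binding step, 25 °C · Medium – HEPES pH 7.5 salt buffer with EDTA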
EphB4 antag: EphB4-ephrin-B2 interaction antagonists, primary screen, biochemical, TNYL-RAW peptide probe, fluorescence polarization; Ephrin type-B receptor 4 (Homo sapiens), P54760; EphB4 LBD / TNYL-RAW-Alexa532 peptide; inhibition, % at 7 µM; 0.15% of 97,000 active; AID 720, 2007;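 active = inhibition above the screen-wide mean inhibition plus 3 SD, cut at about 15% in these data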;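 also: 0% = DMSO wells and 100% = excess unlabeled TNYL-RAW peptide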
PLK1 PBD inh: Plk1 polo box domain binding inhibitors, primary screen, biochemical, fluorescence polarization. Serine/threonine-protein kinase PLK1 (Homo sapiens), P53350. Plk1 PBD phosphopeptide binding. inhibition, %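 (tested at about 20 µM)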. 0.13% of 97,000 active. AID 693, 2007; in the data active = inhibition above about 34%, passing the limit was not always enough
PLK1 inh: human PLK1 kinase inhibitors, primary screen, biochemical, TR-FRET | inhibition, % at 10 µM | 0.53% of 97,000 active | recombinant PLK1 kinase, TR-FRET peptide phosphorylation | Serine/threonine-protein kinase PLK1 (Homo sapiens), P53350;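 active = inhibition of 50% or more in the single-concentration screen; inactive = inhibition below 50%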;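 also: 0% = DMSO max control and 100% = H-89 dihydrochloride min control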
PTPN22 act: LYP phosphatase activators, primary screen, biochemical, DiFMUP fluorescence, 2 µM | AID 697, 2007 | recombinant LYP; 0 = plate median, 100 = signal doubled | 0.11% of 96,000 active | activation, % at 2 µM;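 active = activation at 2 µM above a set limit, the mean plus 5 SD, cut at about 37% in these data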
PLK1 confirm: PLK1 kinase activity inhibitors, confirmation, biochemical, TR-FRET, duplicate runs; shares compounds with PLK1 inh; recombinant PLK1 kinase, TR-FRET peptide phosphorylation; inhibition, % at 10 µM; 20% of 210 active; AID 744, 2007;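 active = inhibition at or above 50% in each of two repeat confirmation tests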;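 also: 0% = DMSO max control and 100% = H-89 kinase-blocked min control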
TR-FRET interf: compound interference with Plk1 assay readout, artefact control for Plk1 kinase inhibitor project, biochemical, TR-FRET, compound added post-reaction | shares compounds with PLK1 inh | inhibition (interference), % at 10 µM | 210 tested, under 10 active;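 active = both duplicate runs show 50% or greater inhibition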;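 also: 0% = DMSO max control and 100% = H-89 min control inhibited reaction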
Active calls of the source: *; ? = inconclusive; . = not tested or not shown; [ ] = dose if it differs, or a comment.

SMILES	PTPN22 inh 2	HIV Rev-RRE inh	EphB4 antag	PLK1 PBD inh	PLK1 inh	PTPN22 act	PLK1 confirm	TR-FRET interf
COc1ccc(C(=O)N=c2sc3c(C)ccc(OC)c3n2C)cc1	5	-1	0	22	-111	-8	.	.
CCc1ccc(NC(=O)CCn2ccnc2C)cc1	-3	6	1	-7	-4	4	.	.
O=C(CSCc1ccc(Br)cc1)N1CCOCC1	-2	4	8	4	1	6	.	.
CCN1CCN(CC(=O)Nc2ccc(C)cc2C)C(=O)C1=O	8	7	-4	18	5	-9	.	.
Cc1sc2nc(SCC(=O)NCc3cccs3)[nH]c(=O)c2c1C	-5	-1	-3	25	52*	3	.	.
C=CCN1C(=O)/C(=C2/C(=O)N(CC(=O)O)c3ccccc32)S/C1=N/c1nccs1	20	-37	4	4	-17	-16	.	.
CC(=O)N1CCc2cc(C(=O)CN3CCN(C(=O)c4ccco4)CC3)ccc21	.	5	1	-9	70*	.	-9	-50
CS(=O)(=O)N(CC(=O)Nc1cccc(Cl)c1Cl)c1ccccc1	-18	3	-1	-34	-13	16	.	.
Cc1cccc(Cn2c(N3CCCCC3C)nc3c2c(=O)[nH]c(=O)n3C)c1 (stereo not drawn)	.	6	3	-24	83*	.	5	-50
Cc1oc(-c2ccc(Cl)cc2)nc1CN1CCCC(C(=O)NCCCN2CCCC2=O)C1 (stereo not drawn)	.	-4	2	-34	73*	.	-10	-56
CC1(C2(O)CC(c3ccccc3)ON2)CCCCC1 (stereo not drawn)	6	10	-3	19	-11	-6	.	.
NC(=O)c1ccc(C(F)(F)F)n(Cc2ccc(Cl)cc2)c1=O	-18	14	-6	-19	81*	20	56*	-49
COc1ccc(OCc2nnc3n2N=C(c2ccc(C)cc2)CS3)cc1	.	7	1	-40	72*	.	-4	-53
CC(C)CC(=O)NC(NC(=S)Nc1sc2c(c1C#N)CCCC2)C(Cl)(Cl)Cl (stereo not drawn)	13	0	5	-31	16	-9	.	.
Nc1nc(-c2ccco2)c(-c2ccco2)s1	0	13	6	-3	-7	0	.	.
O=S(=O)(c1ccc2oc3ccc(S(=O)(=O)N4CCCCC4)cc3c2c1)N1CCCCC1	3	5	2	19	-8	-6	.	.
CCc1cccc(OCC(=O)Nc2ccc(S(=O)(=O)Nc3onc(C)c3C)cc2)c1	.	0	3	-20	75*	.	-2	-60
O=C(Nc1ccc(N2CCOCC2)cc1)c1ccc2nc(-c3ccco3)c(-c3ccco3)nc2c1	-3	3	6	35	-11	6	.	.
CCOC(=O)c1sc2nc(N3CCOCC3)c3c(c2c1N)CCCC3	8	2	1	13	-6	-5	.	.
Cn1cc(S(=O)(=O)N2CCN(c3ccccc3)CC2)c(=O)n(C)c1=O	-1	11	16*	-1	-17	-2	.	.
Cc1ccc2c(c1)/C(=N/OC(=O)c1ccc(F)cc1)CCS2	-2	15	-5	-27	124*	5	-3	-42
CCn1c(SCc2ccc(C(=O)OC)o2)nnc1-c1c[nH]c2ccccc12	.	-2	-5	23	73*	.	-8	-59
Nc1c(S(=O)(=O)c2cccc(Cl)c2)c2nc3ccccc3nc2n1/N=C/c1ccc(O)c(O)c1	-6	4	0	20	-8	4	.	.
CC(C(=O)NC1CCCC1)N(C(=O)c1ccc(-c2ccccc2)[nH]1)c1ccccc1F (stereo not drawn)	6	5	6	-5	-1	-2	.	.
CC(=O)N1CCN(c2ccc(NCc3ccc(C)s3)cc2)CC1	.	-1	1	-9	77*	.	-1	-59
SMILES	PTPN22 inh 2	HIV Rev-RRE inh	EphB4 antag	PLK1 PBD inh	PLK1 inh	PTPN22 act	PLK1 confirm	TR-FRET interf
Cc1ccc(/C=C2\SC(=S)N(Cc3ccccc3)C2=O)o1	10	5	4	15	-19	-6	.	.
Cc1[nH]nc2c1C1(CCN(Cc3ccccc3)CC1)C(C#N)=C(N)O2	5	26	-4	0	72*	-3	70*	-47
Cc1c(C(=O)OC(C)C)sc2nc[nH]c(=O)c12	-3	9	-1	7	77*	5	69*	-50
Cc1cccc(-n2nc3c(c2NC(=O)c2ccc(Br)o2)CSC3)c1	4	-6	2	4	-4	-1	.	.
CC(=O)N1CCc2cc(C(=O)CN3CCC(C)CC3)ccc21	.	4	1	-6	82*	.	3	-47
NC(=O)c1ccc(C(F)(F)F)n(Cc2cccc(Cl)c2)c1=O	-5	7	-11	24	75*	8	62*	-56
Cc1ccc2c(c1)c(C)c(C)n2CC(O)CN1CCCCC1C (stereo not drawn)	.	-3	2	8	70*	.	-11	-52
CC(C)Cc1nc2n[nH]c(N)c2c2c1COC(C)(C)C2	6	5	-4	-35	75*	-3	?	-54
CCOC(=O)c1ccc(S(=O)(=O)N2CCC(C(=O)O)CC2)cc1	-6	9	3	-15	-8	5	.	.
NC(=S)Nc1ccc(Oc2ccc(NC(N)=S)cc2)cc1	12	3	3	29	-16	-9	.	.
CCOC(=O)c1cc(C(C)(C)C)oc1CNC(=O)c1c(C)oc2c1CCCC2	0	-3	-13	-11	-22	1	.	.
CN1/C(=C\C(=O)C(F)F)C(C)(C)c2ccccc21	4	7	2	15	1	-2	.	.
CCCCc1nc2n[nH]c(N)c2c2c1CSC(C)(C)C2	4	15	-2	-5	70*	-2	36	-46
C=CCNC(=O)c1nn2cccnc2c1Cl	-5	11	-1	3	130*	4	-4	-53
Cn1cnnc1SCC(=O)c1ccc2c(c1)OCCO2	10	6	4	12	-15	-9	.	.

Assay outcomes deposited in PubChem by several laboratories.
